# STAT1 blocker = STAT1 signaling inhibition; NIH 3T3 STAT1-luciferase reporter, IFN-gamma, luminescence; inhibition, % at 5.5 µM; 200,000 compounds, 0.35% hits; AID 920;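 active = inhibition above a set limit, the mean inhibition across all tested compounds plus 3 SD, cut at about 34% in these data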;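 also: 0% = IFN-gamma with DMSO and 100% = IFN-gamma with 300 µM nifuroxazide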
# APP 5'UTR act = activates APP 5'UTR luciferase reporter; SH-SY5Y APP 5'UTR luciferase reporter, luminescence; zero percent = DMSO vehicle wells; activation, % at 2 µM; 190,000 compounds, 1% hits;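 active = activation above a set limit, based on mean plus 3 SD of controls, cut at about 140% in these data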
# STAT3 activator = activators of IL-6 induced STAT3 signaling. U3A cells, IL-6 STAT3-luciferase reporter, luminescence; 100% = signal with IL-6 EC80 alone. 190,000 compounds, 0.91% hits. activation (% of control), % at 5.6 µM. AID 871;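 active = activation above the screen-wide mean of compound activation plus 3 SD, cut at about 130% in these data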;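 also: 0% = background luminescence of wells with medium and substrate only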
#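 Material: STAT3-luciferase reporter U3A cells; Probe or stimulus: IL-6 (33 ng/mL); Incubation: compound pre-incubation 1 h before IL-6, then 6 h stimulation at 37 °C; Technique: luminescence from STAT3-driven luciferase reporter; Evaluation: % activation versus median of IL-6-stimulated wells; Controls: IL-6-only high control.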
# STAT3 inh = STAT3 signaling inhibition; U3A cells, IL-6 STAT3-luciferase reporter, luminescence; host cell line lacks STAT1; inhibition, % at 5.5 µM; 190,000 compounds, 0.89% hits;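 active = inhibition above the mean inhibition across all screened compounds plus 3 SD, cut at about 44% in these data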;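 also: 0% = DMSO only wells and 100% = 100 µM nifuroxazide control wells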
# STAT1 activator = increases IFN-gamma driven STAT1 reporter signal. NIH 3T3 STAT1-luciferase reporter, luminescence; 100% = IFN-gamma alone, no compound. activation (% of control), % at 5.5 µM. 200,000 compounds, 2.6% hits;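 active = activation above the screen-wide mean activation plus 3 SD, cut at about 130% in these data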;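 also: raw ratio to IFN-gamma control signal so 100% means no change and 0% no light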
# NF-kB expr up = NF-kB expression increase, human neuronal cells | NF-kB reporter expression; active compounds read high | fold change at 12.5 µM | 190,000 compounds, 1.6% hits | AID 1239; in the data active = fold change above about 3.3
# STAT1 activ conf = confirmation of STAT1 signaling activators; shares compounds with STAT1 activator; NIH 3T3 STAT1-luciferase reporter, IFN-gamma potentiation, luminescence; 100% = IFN-gamma EC80 alone, no compound; activation (% of control), % at 5.7 µM; 1,200 compounds, 97% hits;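 active = activation above a set limit carried over from the earlier primary STAT1 screen, cut at about 140% in these data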;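 also: simple ratio to median IFN-gamma plus DMSO wells so 0% means no light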
# NFkB act = activates NF-kappaB, counter-screen to STAT1 activators | 1,200 compounds, 43% hits | HEK293T NF-kB luciferase reporter, TNF-alpha stimulated, luminescence; 100% = TNF-alpha with vehicle only | shares compounds with STAT1 activator | AID 1306 | activation (% of control), % at 5.7 µM;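 active = activation above the mean of solvent-only control wells plus 3 SD, set per campaign, cut at about 130% in these data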;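 also: TNF-alpha given at a submaximal dose yielding about 80% of full reporter signal; values are well signal over median control so 100% means no change and 0% no light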
# STAT3 act STAT1c = counter-screen for STAT1 activators: human STAT3 activation; shares compounds with STAT1 activator; U3A cells STAT3-luciferase reporter, IL-6, luminescence; cells lack STAT1; 100 = IL-6 alone, no compound effect; activation (% of control), % at 5.7 µM; 1,200 compounds, 46% hits; AID 1316;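 active = activation above the solvent-only control well mean plus 3 SD, set per plate batch, cut at about 110% in these data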;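 also: 0% = no luminescence and 100% = median IL-6 plus DMSO wells; higher means more STAT3 reporter activation so hits are non-selective activators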
# * = called active by the depositor; · = no result given. Sampled rows, rich in hits. Any-hit rate of the full collection: about 4.9%.
SMILES,STAT1 blocker,APP 5'UTR act,STAT3 activator,STAT3 inh,STAT1 activator,NF-kB expr up,STAT1 activ conf,NFkB act,STAT3 act STAT1c
O=C(Cc1ccccc1)N/N=C/c1ccc2c(c1)OCO2,-22,84,119,-13,120,2,·,·,·
Nc1c(-c2ccccc2)cnc2cc(-c3ccccc3)nn12,-65,290*,77,34,158*,4.8*,276*,134*,98
CC(/C=N/NC(=O)Cc1cccs1)=C\c1ccco1,-14,-2,98,10,113,1.6,·,·,·
COc1ccc(-c2cc(=O)c3cc(OC)ccc3[nH]2)cc1,-58,126,66,38,153*,4.7*,165*,103,101
O=C(Nc1nccs1)c1ccc(-c2ccc([N+](=O)[O-])cc2)o1,-58,103,81,26,151*,1.7,183*,130,96
Nc1ccc(C(=O)Nc2nccs2)cc1,-31,26,97,6,127,2.2,·,·,·
CCCCc1ccc(-c2ccc(Br)cc2)nc1,-65,125,85,20,155*,6*,223*,126,97
Cc1ccc(C(=O)COC(=O)c2cc(=O)[nH]c3ccccc23)cc1C,-70,-21,99,4,163*,2.6,203*,136*,121*
CC(CCCC(C)(C)O)NC(=O)c1ccc(OC2CCN(C(=O)C3CC3)CC2)cc1 (centres undefined),0,10,105,-1,98,1.1,·,·,·
O=C(Nc1nc2c(s1)CCCC2)c1ccc2ncsc2c1,-86,160*,86,18,182*,3,271*,139*,111*
Cc1ccnc(NC(=O)Nc2ccc3c(c2)N(C)C(=O)CS3)c1,-89,38,81,25,181*,1.1,192*,135*,96
Cc1ncsc1C(=O)Nc1nc2c(s1)CCCC2,-59,101,87,18,154*,3.2,175*,124,105
COc1ccc(Nc2nc(N3CCCC3)c3ccccc3n2)cc1,14,-19,85,22,86,0.44,·,·,·
O=C(Nc1nc2c(s1)CCCC2)c1ccc(Br)s1,-74,146*,86,21,166*,6.1*,256*,138*,104
CCN(/C=N/c1sc2c(c1C#N)CCCCC2)CC,-63,117,121,-20,158*,4.2*,182*,135*,125*
Cc1ccc(NC(=O)c2noc3c2CCCCC3)cc1C,-109,237*,74,35,198*,4.9*,271*,122,96
CSc1cccc(NC(=S)N2CCCN(Cc3ccc(F)cc3)C2)c1,4,7,109,2,96,0.91,·,·,·
COCC1CCCN(Cc2cn(-c3ccccc3)nc2-c2ccc3c(c2)OCO3)C1 (centres undefined),-2,6,104,2,100,1.1,·,·,·
CCC(N=c1cc(-c2ccc(OC)cc2)oc2ccc(C)cc12)C(=O)O (centres undefined),-72,147*,100,4,164*,3.1,137*,120,99
O=C(NCCc1ccccc1)c1ccc(Cl)nc1,-54,73,97,8,156*,3,163*,118,121*
CCOC(=O)CSc1nc(-c2ccncc2)ccc1C#N,-64,185*,104,1,159*,8.9*,190*,131,106
COc1cc(-c2nnc(COC(=O)CSc3cc(C)c4ccccc4n3)o2)cc(OC)c1OC,-7,0,104,6,106,1.1,·,·,·
Nc1nc2ccccc2n1/N=C/c1ccc(-c2ccccc2)o1,-61,94,84,22,155*,1.7,160*,121,99
COc1cccc(CC2(CO)CCCN(Cc3cc(F)ccc3-n3cccn3)C2)c1 (centres undefined),6,-4,101,4,93,0.81,·,·,·
COc1ccc(/C=C/C(=O)Nc2ccccc2)cc1OC,-53,80,95,10,152*,2.9,163*,126,104
SMILES,STAT1 blocker,APP 5'UTR act,STAT3 activator,STAT3 inh,STAT1 activator,NF-kB expr up,STAT1 activ conf,NFkB act,STAT3 act STAT1c
Cn1cc(SCC(=O)Nc2nc3ccccc3s2)c2ccccc21,3,12,116,-16,97,0.75,·,·,·
Cc1ccc(C(=O)NCCSc2ccccc2)cc1S(=O)(=O)Nc1ccccc1,-3,18,92,20,103,0.64,·,·,·
CCC/C=N/Nc1nc2ccccc2s1,-71,82,112,-5,163*,6*,225*,143*,127*
CC(/C=C/c1ccccc1F)=N\NC(=O)C(C)C,-10,17,107,-5,109,1.8,·,·,·
COc1ccc(/C=C/c2nc3ccccc3n2Cc2ccc(OC)c(OC)c2)cc1,-94,181*,108,-7,184*,6.8*,183*,135*,125*
Cc1ccc(C)c(S(=O)(=O)N2CCN(CC(=O)NC(=O)NCc3ccco3)CC2)c1,12,11,103,-2,89,1,·,·,·
CCOC(=O)c1cnc(SCC(=O)Nc2nc(C)c(C)s2)nc1N,2,8,109,-9,98,0.96,·,·,·
Cc1sc2nc(SCC(=O)C(C)(C)C)n(Cc3ccco3)c(=O)c2c1C,3,4,107,-4,97,2,·,·,·
Oc1ccc(/C=N/NC(=S)NCCN2CCOCC2)c(O)c1,0,-28,90,14,98,1.1,·,·,·
CCOC(=O)c1c(C)nc2c3ccccc3ccn12,-57,160*,114,-12,153*,5*,202*,131,120*
COc1ccc(-c2csc(Nc3ccccc3)n2)cc1,-85,195*,99,1,180*,5.4*,232*,152*,110
O=C(N/N=C/c1cn(-c2ccccc2)nc1-c1cccs1)c1ccncc1,-1,26,86,17,101,1,·,·,·
COc1ccc(C(=O)N/C(=C/c2cccs2)c2nc3ccccc3[nH]2)cc1OC,2,8,112,-18,100,1.3,·,·,·
Cc1ccc(NC(=O)COc2ccccc2C=O)cc1Cl,-113,154*,107,-4,200*,6.8*,209*,137*,109
NC(=O)c1c(NC(=O)c2cc3ccccc3o2)sc2c1CCC2,-88,98,71,35,181*,1.2,196*,108,118*
